Measurements: ChEMBL document CHEMBL1817557, “Synthesis and biological evaluation of orally active hypolipidemic agents” (J Med Chem, 2011)
≈ marks a conversion by molar mass, not a printed value.

Assays:
[1] = Aqueous solubility of the compound in 0.2 M hydrochloric acid buffer at pH 1.0 after 4 hrs by HPLC method; format: physicochemical
[2] = Aqueous solubility of the compound in 0.1 M citric acid buffer at pH 3.0 after 4 hrs by HPLC method; format: physicochemical; conditions: pH 3, 4 h
[3] = Aqueous solubility of the compound in 0.1 M boric acid buffer at pH 9.0 after 4 hrs by HPLC method; format: physicochemical
Mus musculus [4] = assay: Hypolipidemic activity in Swiss albino mouse assessed as decrease in plasma triglyceride level at 50 mg/kg, po administered daily for 8 days measured on day 9 by spectrophotometry relative to control; format: functional; design: scale not given: the % may be the effect or the level left
Procedure, shortened: (§1)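 Male Swiss albino mice (moderately hypertriglyceridemic model) dosed by oral gavage at 50 mg/kg body weight once daily for 8 days; plasma triglyceride and total cholesterol measured. Percent change calculated relative to vehicle-treated control group; mean ± SE, n = 10 mice per group.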

Mus musculus [5] = assay: Hypolipidemic activity in Swiss albino mouse assessed as decrease in plasma total cholesterol level at 50 mg/kg, po administered daily for 8 days measured on day 9 by spectrophotometry relative to control; format: functional; design: scale not given: the % may be the effect or the level left; procedure, shortened: as §1
[6] = Aqueous solubility of the compound in 0.2 M phosphate buffer at pH 7.4 after 4 hrs by HPLC method; format: physicochemical
[7] = Octanol-buffer partition coefficient, log P of the compound at pH 7.4 by HPLC; format: physicochemical
Procedure, shortened: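 Partition coefficient determined by HPLC in an octanol–buffer system at pH 7.4, 25 °C.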

[8] = Aqueous solubility of the compound in 0.1 M phosphate buffer at pH 5.2 after 4 hrs by HPLC method; format: physicochemical
Mus musculus [9] = assay: Hypolipidemic activity in Swiss albino mouse assessed as change in plasma total cholesterol level at 50 mg/kg, po administered daily for 8 days measured on day 9 by spectrophotometry relative to control; format: functional; procedure, shortened: as §1

solubility ([1]; buffer, pH 1, 4 h)	solubility [2]	solubility at 4 h [3]	solubility at 4 h [6]	logD [7]	solubility at 4 h [8]	solubility at 4 h ([1]; 0.2 M hydrochloric acid buffer, pH 1)	Structure (SMILES)	Activity (Mus musculus [4])	Activity (Mus musculus [5])	Activity (Mus musculus [9])
5 ng/mL (≈ 11.6 nM)	15 ng/mL (≈ 34.7 nM)	4800 ng/mL (≈ 11100 nM)	1920 ng/mL (≈ 4450 nM)	3.5	38000 ng/mL (≈ 88000 nM)		CC(C)(Oc1ccc(C(=O)c2ccc(Cl)cc2)cc1)C(=O)OCCN1CCOCC1	27.6%	2.4%	
	2 ng/mL (≈ 4.64 nM)	4 ng/mL (≈ 9.28 nM)	2 ng/mL (≈ 4.64 nM)	4.35	3 ng/mL (≈ 6.96 nM)	230 ng/mL (≈ 534 nM)	Cc1oc(=O)oc1COC(=O)C(C)(C)Oc1ccc(C(=O)c2ccc(Cl)cc2)cc1	27.2%	11.2%	
				4.78			CC(C)OC(=O)C(C)(C)Oc1ccc(C(=O)c2ccc(Cl)cc2)cc1 [FENOFIBRATE]	48.6%	5.5%	
		3 ng/mL (≈ 7.41 nM)	2 ng/mL (≈ 4.94 nM)	4.65	3 ng/mL (≈ 7.41 nM)		CC(=O)OC(C)OC(=O)C(C)(C)Oc1ccc(C(=O)c2ccc(Cl)cc2)cc1 (centres undefined)	33.1%		-3.5%
	2 ng/mL (≈ 4.6 nM)	6 ng/mL (≈ 13.8 nM)	2 ng/mL (≈ 4.6 nM)	4.91	2 ng/mL (≈ 4.6 nM)		CC(C)OC(=O)OCOC(=O)C(C)(C)Oc1ccc(C(=O)c2ccc(Cl)cc2)cc1	33.1%	7.2%	
		22 ng/mL (≈ 49 nM)	1 ng/mL (≈ 2.23 nM)	5.43	1 ng/mL (≈ 2.23 nM)		CC(C)OC(=O)OC(C)OC(=O)C(C)(C)Oc1ccc(C(=O)c2ccc(Cl)cc2)cc1 (centres undefined)	47%	7.7%	
		1 ng/mL (≈ 2.31 nM)	2 ng/mL (≈ 4.62 nM)	4.7	1 ng/mL (≈ 2.31 nM)		CC(C)(C)C(=O)OCOC(=O)C(C)(C)Oc1ccc(C(=O)c2ccc(Cl)cc2)cc1	45%	9%	
